Assay results taken from ChEMBL document CHEMBL1136766, “Design, synthesis, and biological evaluation of new inhibitors of the endocannabinoid uptake: comparison with effects on fatty acid amidohydrolase” (J Med Chem, 2003).
pIC50, pKi: −log10 of the molar value.

Assays:
[1] = target: Transient receptor potential cation channel subfamily V member 1 (Rattus norvegicus, UniProt O35433); test: Binding affinity against vanilloid receptor 1 (VR1) using [3H]RTX in rat spinal cord membranes; format: cell membranes, Membrane
In short: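 Rat spinal cord membranes (about 1 mg/mL protein) in HEPES/sucrose buffer pH 7.4 with 0.25 mg/mL BSA. Incubated 60 min at 37 °C with 25 pM [3H]RTX plus competitor; nonspecific binding defined with 1 µM RTX. Stopped on ice, α1-acid glycoprotein added, membranes pelleted and counted. Ki by Cheng-Prusoff. Two to four experiments in triplicate.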

[2] = target: Cannabinoid receptor 2 (Homo sapiens, UniProt P34972); test: Binding affinity against G protein coupled human Cannabinoid receptor 2 using [3H]CP-55940 in HEK293 EBNA transfected cells; format: cell-based
In short: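 Incubated 90 min at 30 °C with 0.3 nM [3H]CP55940 plus competitor. Filtered and counted by scintillation. IC50 from curve fit, Ki by Cheng-Prusoff. Two to four experiments in triplicate.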

[3] = target: T1, Fatty-acid amide hydrolase 1 (Rattus norvegicus, UniProt P97612); test: Inhibition of fatty acid amide hydrolase (FAAH) was determined using rat brain homogenates as the enzyme source and [3H]anandamide as substrate; format: tissue-based
T1 sequence (P97612 whole entry): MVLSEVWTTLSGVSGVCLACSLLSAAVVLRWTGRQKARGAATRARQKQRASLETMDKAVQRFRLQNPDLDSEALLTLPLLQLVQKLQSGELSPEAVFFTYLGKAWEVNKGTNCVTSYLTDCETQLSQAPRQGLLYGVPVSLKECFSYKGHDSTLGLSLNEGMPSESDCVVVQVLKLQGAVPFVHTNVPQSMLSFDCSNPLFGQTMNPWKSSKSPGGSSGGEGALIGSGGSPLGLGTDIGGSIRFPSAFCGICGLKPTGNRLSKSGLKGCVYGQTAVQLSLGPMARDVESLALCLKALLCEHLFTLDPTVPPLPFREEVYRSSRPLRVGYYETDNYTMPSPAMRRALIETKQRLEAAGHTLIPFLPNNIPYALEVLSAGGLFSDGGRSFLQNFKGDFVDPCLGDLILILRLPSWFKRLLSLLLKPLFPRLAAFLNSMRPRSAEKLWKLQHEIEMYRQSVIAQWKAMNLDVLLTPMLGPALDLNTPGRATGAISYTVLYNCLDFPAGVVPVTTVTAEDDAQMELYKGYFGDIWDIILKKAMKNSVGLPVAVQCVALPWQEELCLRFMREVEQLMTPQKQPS
In short: (§1)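 Rat brain homogenate without cerebellum, in 10 mM Tris-HCl/1 mM EDTA pH 7.6, incubated 10 min at 37 °C with compound (ethanol carrier). Substrate: anandamide 2 µM final with trace [3H]anandamide labelled in the ethanolamine, plus BSA. Stopped on ice with chloroform/methanol; [3H]ethanolamine in the aqueous phase counted. Eight concentrations from 0.5 to 100 µM, at least three experiments.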

[4] = species on record: Homo sapiens; test: Inhibition of [3H]anandamide transport(ANT) in human lymphoma U937 cell; format: functional; details: U-937
In short: (§2)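 U937 cells (10^6/mL, RPMI 1640) preincubated 10 min at 37 °C with inhibitor, highest concentration tested 50 µM. Then [3H]anandamide 0.45 nM plus cold anandamide (100 nM final) added for 7 min. Stopped by GF/C filtration and washed with Krebs-HEPES; radioactivity counted. Nonspecific uptake measured at 4 °C. IC50 by curve fit; maximum inhibition is the % inhibition at 50 µM.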

[5] = target: T2, Fatty-acid amide hydrolase 1 (Rattus norvegicus) (UniProt P97612); test: Inhibition of fatty acid amide hydrolase (FAAH) in rat brain homogenates; format: tissue-based; in short: as §1
T2 sequence (whole entry): T1 sequence (P97612 whole entry)

[6] = species on record: Homo sapiens; test: Maximum Inhibition of anandamide transport(ANT) was determined against human lymphoma U937 cell at a dose of 50 uM; format: functional, U-937; in short: as §2
[7] = target: Cannabinoid receptor 1 (Rattus norvegicus, UniProt P20272); test: Binding affinity against G protein coupled Cannabinoid receptor 1 using [3H]WIN-55212-2 in rat cerebellum membranes; format: cell membranes, Membrane
In short: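 Rat cerebellum membranes washed in 50 mM Tris-HCl pH 7.4, resuspended at about 2 mg/mL protein. Incubated 90 min at 30 °C with 0.5 nM [3H]WIN55212-2 plus competitor in Tris/EDTA/MgCl2/5 mg/mL BSA buffer. Nonspecific binding defined with 10 µM SR141716A. Bound ligand separated by GF/C filtration and counted by scintillation. IC50 from curve fit, Ki by Cheng-Prusoff. Two to four experiments in triplicate.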

[8] = target: T2, Fatty-acid amide hydrolase 1 (Rattus norvegicus); test: Maximum Inhibition of fatty acid amide hydrolase (FAAH) was determined using rat brain homogenates at 100 uM
In short: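 Rat brain (minus cerebellum) homogenate in 10 mM Tris-HCl, 1 mM EDTA, pH 7.6, incubated 10 min at 37 °C with test agent or ethanol carrier. Substrate: 2 µM final anandamide with trace [3H]anandamide (ethanolamine label), 1% fatty acid free BSA. Stopped on ice plus chloroform/methanol. Aqueous-phase [3H]ethanolamine counted by scintillation. Inhibition read at 100 µM where IC50 fit failed.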

Sequence of Cannabinoid receptor 2 (P34972 whole entry): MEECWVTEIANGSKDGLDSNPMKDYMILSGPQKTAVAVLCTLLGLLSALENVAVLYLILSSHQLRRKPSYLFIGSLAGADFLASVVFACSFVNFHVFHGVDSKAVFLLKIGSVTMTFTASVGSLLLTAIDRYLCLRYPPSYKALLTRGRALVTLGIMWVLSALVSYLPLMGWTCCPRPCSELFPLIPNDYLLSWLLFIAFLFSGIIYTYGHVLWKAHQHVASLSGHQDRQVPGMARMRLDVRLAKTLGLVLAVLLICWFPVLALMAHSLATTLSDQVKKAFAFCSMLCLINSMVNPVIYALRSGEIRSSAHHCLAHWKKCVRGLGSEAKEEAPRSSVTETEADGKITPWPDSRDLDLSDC
Sequence of Transient receptor potential cation channel subfamily V member 1 (O35433 whole entry): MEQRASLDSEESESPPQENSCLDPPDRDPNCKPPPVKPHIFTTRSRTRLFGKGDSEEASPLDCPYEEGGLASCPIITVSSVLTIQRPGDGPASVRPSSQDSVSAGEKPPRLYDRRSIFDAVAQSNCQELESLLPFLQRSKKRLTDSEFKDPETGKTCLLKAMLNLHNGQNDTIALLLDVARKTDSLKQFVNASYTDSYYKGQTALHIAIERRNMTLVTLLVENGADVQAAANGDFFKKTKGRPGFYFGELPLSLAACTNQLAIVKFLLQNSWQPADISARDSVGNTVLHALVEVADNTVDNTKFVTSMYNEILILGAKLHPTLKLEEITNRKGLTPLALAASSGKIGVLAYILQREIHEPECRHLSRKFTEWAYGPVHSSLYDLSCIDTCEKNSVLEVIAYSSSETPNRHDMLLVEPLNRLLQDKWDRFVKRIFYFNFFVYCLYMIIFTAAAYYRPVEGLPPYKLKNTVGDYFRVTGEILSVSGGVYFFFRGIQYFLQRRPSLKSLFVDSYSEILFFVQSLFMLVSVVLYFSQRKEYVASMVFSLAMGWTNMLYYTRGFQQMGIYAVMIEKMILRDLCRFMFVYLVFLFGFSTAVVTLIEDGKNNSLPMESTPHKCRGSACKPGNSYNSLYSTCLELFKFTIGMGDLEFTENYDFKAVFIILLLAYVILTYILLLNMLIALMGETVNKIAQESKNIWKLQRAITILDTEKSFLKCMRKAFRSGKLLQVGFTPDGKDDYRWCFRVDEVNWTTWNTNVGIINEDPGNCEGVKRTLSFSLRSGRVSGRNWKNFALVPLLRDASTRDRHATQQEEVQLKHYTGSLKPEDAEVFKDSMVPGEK
Sequence of Cannabinoid receptor 1 (P20272 whole entry): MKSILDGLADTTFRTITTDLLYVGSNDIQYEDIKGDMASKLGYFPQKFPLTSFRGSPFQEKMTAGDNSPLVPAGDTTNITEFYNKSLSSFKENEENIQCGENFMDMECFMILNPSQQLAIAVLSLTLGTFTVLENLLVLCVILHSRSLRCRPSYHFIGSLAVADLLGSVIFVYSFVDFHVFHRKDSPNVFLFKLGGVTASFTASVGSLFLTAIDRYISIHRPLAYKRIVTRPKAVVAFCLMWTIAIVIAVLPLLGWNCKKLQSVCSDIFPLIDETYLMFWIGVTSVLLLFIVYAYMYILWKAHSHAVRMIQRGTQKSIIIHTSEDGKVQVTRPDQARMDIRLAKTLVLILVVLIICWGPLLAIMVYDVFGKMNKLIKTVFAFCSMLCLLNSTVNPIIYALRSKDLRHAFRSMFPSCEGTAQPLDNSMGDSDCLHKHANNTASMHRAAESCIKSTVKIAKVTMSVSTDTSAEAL

SMILES	pKi [1]	pKi [2]	pIC50 [3]	pIC50 [4]	Max inhibition [5]	Max inhibition [6]	pKi [7]	Max inhibition [8]
CCCCC/C=C\C/C=C\C/C=C\C/C=C\CCCC(=O)NC(C)Cc1ccsc1 (configuration not stated)	> 5.30	< 6.00	< 3.92	4.68	37%	78%	< 6.00	–
CCCCC/C=C\C/C=C\C/C=C\C/C=C\CCCC(=O)NCCc1ccco1	< 5.30	< 6.00	< 3.92	4.89	–	>85%	< 5.30	38%
CCCCC/C=C\C/C=C\C/C=C\C/C=C\CCCC(=O)O[C@@H](C)c1ccco1	< 5.30	< 5.30	< 3.92	–	–	55%	< 6.00	24%
CCCCC/C=C\C/C=C\C/C=C\C/C=C\CCCC(=O)OCc1ccsc1	–	< 5.30	4.08	–	100%	>85%	< 5.30	–
CCCCC/C=C\C/C=C\C/C=C\C/C=C\CCCCNCc1ccoc1	< 5.30	< 6.00	4.54	–	57%	>85%	< 6.00	–
CCCCC/C=C\C/C=C\C/C=C\C/C=C\CCCC(=O)OCc1ccoc1	–	< 5.30	3.99	–	100%	>85%	< 5.30	–
CCCCC/C=C\C/C=C\C/C=C\C/C=C\CCCC(=O)N(Cc1cccs1)Cc1cccs1	< 5.30	< 6.00	–	4.80	–	>85%	< 6.00	–
CCCCC/C=C\C/C=C\C/C=C\C/C=C\CCCC(=O)OCCc1cccs1	< 5.30	< 5.30	4.62	4.92	68%	>85%	< 6.00	–
CCCCC/C=C\C/C=C\C/C=C\C/C=C\CCCC(=O)NC(C)c1ccco1 (configuration not stated)	< 5.30	< 5.30	4.44	4.68	75%	>85%	< 5.30	–
CCCCC/C=C\C/C=C\C/C=C\C/C=C\CCCC(=O)NCc1ccoc1	–	–	4.52	–	100%	>85%	5.33	–
CCCCC/C=C\C/C=C\C/C=C\C/C=C\CCCC(=O)OCC1CCCO1 (configuration not stated)	–	< 5.30	< 3.92	–	23%	>85%	< 5.30	–
CCCCC/C=C\C/C=C\C/C=C\C/C=C\CCCC(=O)OCc1cccs1	–	< 5.30	4.92	–	80%	–	< 5.30	–
CCCCC/C=C\C/C=C\C/C=C\C/C=C\CCCC(=O)NCc1ccsc1	< 5.30	< 6.00	4.92	5.30	76%	>85%	< 6.00	–
CCCCC/C=C\C/C=C\C/C=C\C/C=C\CCCC(=O)NCCc1cccs1	< 5.30	< 6.00	3.99	4.72	100%	>85%	5.52	–
